Laboratory results published in ChEMBL document CHEMBL4311947, “Discovery of Novel Naphthylphenylketone and Naphthylphenylamine Derivatives as Cell Division Cycle 25B (CDC25B) Phosphatase Inhibitors: Design, Synthesis, Inhibition Mechanism, and in Vitro Efficacy against Melanoma Cell Lines” (J Med Chem, 2019).
Active and inactive are the calls of the source. The calls are words filed in the database; no cut-off is given here.

Assays:
[1] = molecular target: T1, M-phase inducer phosphatase 2 (Homo sapiens, UniProt P30305); experiment: Non-competitive inhibition of N-terminal His6-tagged human CDC25B (377 to 550 residues) expressed in Escherichia coli BL21(DE3) cells using OMFP as substrate by double reciprocal Lineweaver-Burk plot analysis
T1 sequence (P30305 whole entry): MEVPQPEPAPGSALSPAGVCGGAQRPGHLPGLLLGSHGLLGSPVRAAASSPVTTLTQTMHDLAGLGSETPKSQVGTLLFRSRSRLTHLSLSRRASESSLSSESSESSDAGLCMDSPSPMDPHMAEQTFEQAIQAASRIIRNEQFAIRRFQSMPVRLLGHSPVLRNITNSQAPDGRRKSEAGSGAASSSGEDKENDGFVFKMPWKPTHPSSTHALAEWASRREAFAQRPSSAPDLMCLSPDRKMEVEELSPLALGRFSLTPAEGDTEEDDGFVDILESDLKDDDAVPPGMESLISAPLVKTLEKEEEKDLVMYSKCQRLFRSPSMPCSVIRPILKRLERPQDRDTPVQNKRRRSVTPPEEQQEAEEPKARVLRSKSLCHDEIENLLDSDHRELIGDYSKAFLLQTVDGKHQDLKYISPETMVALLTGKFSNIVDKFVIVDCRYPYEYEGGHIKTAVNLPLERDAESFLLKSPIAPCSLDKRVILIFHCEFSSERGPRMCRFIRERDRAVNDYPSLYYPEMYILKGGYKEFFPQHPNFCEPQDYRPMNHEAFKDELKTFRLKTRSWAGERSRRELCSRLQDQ
Procedure, shortened: (§1)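 Recombinant CDC25 form (15–25 nM) in 20 mM Tris-HCl pH 7.8, 0.5 mM TCEP, 1% (v/v) DMSO, with or without inhibitor. Reaction started with 0.5–25 µM OMFP; O-methylfluorescein formation followed continuously at 30°C (ex 485/em 530 nm). Initial rates (AU/min) analysed in Lineweaver-Burk plots for Vmax, KM and mechanism; Ki averaged from at least three independent experiments, only roughly estimated for mixed inhibition.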

[2] = molecular target: T2, M-phase inducer phosphatase 3 (Homo sapiens, UniProt P30307); experiment: Inhibition of N-terminal His6-tagged human CDC25C (280 to 454 residues) expressed in Escherichia coli BL21(DE3) cells using OMFP as substrate by double reciprocal Lineweaver-Burk plot analysis; procedure, shortened: as §1
T2 sequence (P30307 whole entry): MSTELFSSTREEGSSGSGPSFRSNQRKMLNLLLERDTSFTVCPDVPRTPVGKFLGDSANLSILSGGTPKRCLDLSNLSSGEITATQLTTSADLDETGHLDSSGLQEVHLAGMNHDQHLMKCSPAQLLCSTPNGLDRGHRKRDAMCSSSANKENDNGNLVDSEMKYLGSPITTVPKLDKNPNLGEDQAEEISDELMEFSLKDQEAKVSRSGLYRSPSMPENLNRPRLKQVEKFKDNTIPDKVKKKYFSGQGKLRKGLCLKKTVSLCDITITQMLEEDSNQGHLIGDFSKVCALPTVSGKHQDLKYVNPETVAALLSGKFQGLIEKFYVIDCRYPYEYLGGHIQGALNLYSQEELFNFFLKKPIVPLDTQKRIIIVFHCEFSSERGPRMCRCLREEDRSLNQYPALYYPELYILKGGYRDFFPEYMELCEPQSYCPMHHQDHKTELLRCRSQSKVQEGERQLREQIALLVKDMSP

[3] = molecular target: T3, M-phase inducer phosphatase 1 (Homo sapiens, UniProt P30304); experiment: Inhibition of N-terminal His6-tagged human CDC25A (336 to 508 residues) expressed in Escherichia coli BL21(DE3) cells using OMFP as substrate by double reciprocal Lineweaver-Burk plot analysis; procedure, shortened: as §1
T3 sequence (P30304 whole entry): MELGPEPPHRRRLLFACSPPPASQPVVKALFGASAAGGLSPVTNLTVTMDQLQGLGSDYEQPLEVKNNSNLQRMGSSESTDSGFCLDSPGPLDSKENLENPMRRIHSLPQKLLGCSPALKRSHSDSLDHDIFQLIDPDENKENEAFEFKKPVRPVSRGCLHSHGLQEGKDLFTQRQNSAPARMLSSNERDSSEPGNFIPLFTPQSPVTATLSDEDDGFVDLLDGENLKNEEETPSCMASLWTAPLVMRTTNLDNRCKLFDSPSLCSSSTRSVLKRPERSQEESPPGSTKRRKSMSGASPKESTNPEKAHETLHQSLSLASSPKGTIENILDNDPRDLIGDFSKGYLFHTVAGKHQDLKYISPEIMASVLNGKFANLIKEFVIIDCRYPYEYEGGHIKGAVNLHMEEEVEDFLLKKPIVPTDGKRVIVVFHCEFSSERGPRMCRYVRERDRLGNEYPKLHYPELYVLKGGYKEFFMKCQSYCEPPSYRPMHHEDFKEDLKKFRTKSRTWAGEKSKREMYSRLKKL

[4] = molecular target: T4, M-phase inducer phosphatase 2 (Homo sapiens) (UniProt P30305); experiment: Inhibition of N-terminal His6-tagged human CDC25B (377 to 550 residues) expressed in Escherichia coli BL21(DE3) cells assessed as reduction in Vmax using OMFP as substrate by double reciprocal Lineweaver-Burk plot analysis; procedure, shortened: as §1
T4 sequence (whole entry): T1 sequence (P30305 whole entry)

[5] = molecular target: T1, M-phase inducer phosphatase 2; experiment: Uncompetitive inhibition of N-terminal His6-tagged human CDC25B (377 to 550 residues) expressed in Escherichia coli BL21(DE3) cells using OMFP as substrate by double reciprocal Lineweaver-Burk plot analysis; procedure, shortened: as §1
[6] = molecular target: T4, M-phase inducer phosphatase 2 (Homo sapiens); experiment: Inhibition of N-terminal His6-tagged human CDC25B (377 to 550 residues) expressed in Escherichia coli BL21(DE3) cells at 4 uM by spectrofluorimetric analysis
Procedure, shortened: (§2)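 Intrinsic fluorescence of 1 µM recombinant CDC25B in 20 mM Tris·HCl pH 7.8, 0.5 mM TCEP, 0.5% (v/v) DMSO, recorded at 20°C with 280 nm excitation and 10 nm slits, without or with added NPA derivative. OMFP substrate omitted.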

[7] = molecular target: T1, M-phase inducer phosphatase 2; experiment: Mixed inhibition of N-terminal His6-tagged human CDC25B (377 to 550 residues) expressed in Escherichia coli BL21(DE3) cells using OMFP as substrate by double reciprocal Lineweaver-Burk plot analysis; procedure, shortened: as §1
[8] = molecular target: T4, M-phase inducer phosphatase 2 (Homo sapiens); experiment: Inhibition of N-terminal His6-tagged human CDC25B (377 to 550 residues) expressed in Escherichia coli BL21(DE3) cells at 3 uM by spectrofluorimetric analysis; procedure, shortened: as §2
[9] = molecular target: T4, M-phase inducer phosphatase 2 (Homo sapiens); experiment: Inhibition of N-terminal His6-tagged human CDC25B (377 to 550 residues) expressed in Escherichia coli BL21(DE3) cells at 1.5 uM by spectrofluorimetric analysis; procedure, shortened: as §2
A2058 = experiment: Cytotoxicity against human A2058 cells at 50 uM after 48 hrs by MTT assay; type: functional, cell-based
Procedure, shortened: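 Cells seeded at 4×10^4/well, treated 24 h after plating with inhibitor or 0.5% (v/v) DMSO vehicle for 24, 48 or 72 h. MTT added, 3 h at 37°C under 5% CO2, formazan solubilised, absorbance at 570 nm. Viability in arbitrary units, mean ± SE of at least three independent experiments versus control. Cells grown in DMEM/10% FBS at 37°C, 5% CO2; BJ-5ta cultured in 4:1 DMEM/Medium 199 with hygromycin B.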

SMILES	Ki [1] [µM]	inhibition [4]	further results
Nc1cccc2c(Nc3cccc(C(=O)O)c3)cccc12 [listing 1 of 3 here]	0.8	–	–
Nc1cccc2c(Nc3cccc(C(=O)O)c3)cccc12 [listing 2 of 3 here]	–	–	Ki [2]: 4 µM; Ki [3]: 0.6 µM
O=C(O)c1cccc(Nc2cc(O)cc3ccccc23)c1	5.8	Active	–
COc1cc(Nc2ccccc2C(=O)O)c2ccccc2c1	16.9	Active	–
c1ccc(Nc2cccc3ccccc23)cc1	–	Active	Ki [7]: 32 µM
Nc1ccc(Nc2cccc(C(=O)O)c2)c2ccccc12	1.4	Active	inhibition [8]: Active
COc1cc(Nc2cccc(C(=O)O)c2)c2ccccc2c1	–	Active	Ki [5]: 55 µM
O=C(O)c1cccc(Nc2cccc3ccccc23)c1	–	Active	Ki [7]: 30 µM
O=C(O)c1ccccc1C(=O)c1cc(O)cc2ccccc12	34	Active	–
Nc1cccc2c(Nc3cccc(C(=O)O)c3)cccc12 [listing 3 of 3 here]	–	Active	inhibition [9]: Active
COc1ccc(Nc2cccc(C(=O)O)c2)c2ccccc12	–	Active	Ki [5]: 45 µM
O=C(O)c1ccccc1C(=O)c1cccc2ccccc12	–	Active	Ki [7]: 69 µM
COc1cc(C(=O)c2ccccc2C(=O)O)c2ccccc2c1	–	Active	Ki [7]: 36 µM
COc1ccc(C(=O)c2ccccc2C(=O)O)c2ccccc12	7.1	Active	–

Continued, in another order:

Ki [1] [µM]	inhibition [4]	SMILES	further results
11.9	Active	CCOC(=O)c1cccc(Nc2ccc(OC)c3ccccc23)c1	–
6.5	Active	Nc1cccc2c(Nc3ccccc3C(=O)O)cccc12	–
–	Active	CCOC(=O)c1ccccc1Nc1cccc2ccccc12	Ki [5]: 2.8 µM; inhibition [6]: inactive; Ki [2]: 0.4 µM; Ki [3]: 0.6 µM
4.9	Active	CCOC(=O)c1cccc(Nc2cccc3c(O)cccc23)c1	–
13.4	Active	O=C(O)c1ccccc1Nc1cccc2c(O)cccc12	–
–	Active	O=C(O)c1cccc(Nc2ccc(O)c3ccccc23)c1	Ki [5]: 6.4 µM
–	Active	CCOC(=O)c1ccccc1C(=O)c1cccc2ccccc12	Ki [7]: 54 µM
–	Active	CCOC(=O)c1ccccc1Nc1cc(OC)cc2ccccc12	Ki [5]: 12.5 µM
–	Active	COc1ccc(Nc2ccccc2C(=O)O)c2ccccc12	Ki [5]: 6.1 µM
7.4	Active	CCOC(=O)c1ccccc1Nc1cccc2c(O)cccc12	–
6.9	Active	CCOC(=O)c1ccccc1Nc1ccc(OC)c2ccccc12	–
2.7	Active	O=C(O)c1ccccc1Nc1ccc(O)c2ccccc12	–
5.1	Active	O=C(O)c1ccccc1Nc1cc(O)cc2ccccc12	–
9.9	Active	CCOC(=O)c1ccccc1Nc1cccc2c(N)cccc12	–
2.9	Active	O=C(O)c1cccc(Nc2cccc3c(O)cccc23)c1	–
–	Active	O=C(O)c1ccccc1Nc1cccc2ccccc12	Ki [5]: 22 µM
–	Active	CCOC(=O)c1cccc(Nc2cccc3ccccc23)c1	Ki [5]: 7.3 µM; Activity (A2058): Active
36	Active	CCOC(=O)c1cccc(Nc2cccc3c(N)cccc23)c1	–
